High-throughput results as filed in PubChem.
This is a sample that favours compounds with a hit; in the whole collection about 3.9% have one here.
HSF1 inh – HSF1 inhibition. NIH3T3-HGL HSE-luciferase, MG132-induced, luminescence 8 h; hits give low values. 300,000 compounds, 0.77% hits. activity change, negative = inhibition, % at 7.5 µM (by protocol). AID 2098;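 active = more than half of replicate wells show activity change below -50%, luminescence cut by over half; inconclusive = some wells, but at most half, below -50%; inactive = no replicate well below -50%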;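 also: luciferase reports HSF-1 transcriptional activity via heat shock element; 0% = median of DMSO wells and -100% = zero luminescence signal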
HSP90 refold inh – HSP90 refolding inhibition in rabbit reticulocyte lysate. luciferase refolding luminescence, 3 h. inhibition, % at 5.6 µM. 290,000 compounds, 0.91% hits;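 active = inhibition above the screen-wide mean plus 3 SD, computed separately per campaign, cut at about 16% in these data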;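 also: 0% = DMSO wells and 100% = 60 µM geldanamycin wells; inhibitors lower the luminescence because luciferase stays unfolded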
FID counter – fluorescent intercalator displacement, NS3 helicase counter-screen; DNA fluorescent intercalator displacement, fluorescence; inhibition, % at 7.9 µM; 290,000 compounds, 0.17% hits; AID 1845; in the data active = inhibition above about 37%;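 also: 0% = vehicle and 100% = reference compound; higher means more ethidium bromide displaced from hairpin DNA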
HSF-1 act – increases HSF-1 driven luciferase reporter signal | activation, % at 9 µM | NIH3T3-HGL HSF-1 luciferase reporter, MG132, 8 h; 100% = twice DMSO control signal | 300,000 compounds, 1.7% hits;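 active = mean replicate activation of at least 50% with a set share of replicates each reaching 50%; inconclusive = only one of those two conditions met; inactive = mean below 50% and too few replicates reaching it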;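 also: 0% = median of the neutral control wells and 100% = twice that signal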
core dimer inh – HCV core protein dimerization inhibition | TR-FRET GST/Flag-core106 dimerization, 1536-well | AID 1899 | 300,000 compounds, 0.33% hits | inhibition, % at 5 µM;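 active = inhibition above the mean of all tested compounds plus 3 SD, set per screening campaign, cut at about 45% in these data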
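Material: Tagged HCV core106 pair (GST and Flag) | Amount: GST-core106 13.5 nM, Flag-core106 17 nM | Medium: KF-containing HEPES buffer, pH 7.45, DTT, CHAPS, BSA | Reagent: Eu donor and XL665 acceptor anti-tag antibodies | Schedule: 4 h at 22.5 °C | Technique: Time-resolved FRET, ex 340 nm, em 617 and 671 nm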
HCV NS3 hel inh – blocks Hepatitis C virus NS3 helicase unwinding; inhibition, % at 10.9 µM; 290,000 compounds, 0.56% hits; AID 1800; NS3 helicase DNA unwinding, Cy5 molecular beacon fluorescence;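 active = inhibition above the mean of all tested compounds plus 3 SD, set per campaign, cut at about 35% in these data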;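 also: 0% = DMSO wells and 100% = thioflavine S control wells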
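assay system = NS3 helicase fragment of HCV | buffer or medium = MOPS pH 6.5, MgCl2, DTT, Tween20, BSA | timing = 60 min unwinding reaction at 25 °C after ATP addition | signal = Cy5 beacon fluorescence read at start and 1 h | read-out basis = % inhibition of unwinding | control set = low DMSO, high thioflavine S at 110 µM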
HSP90 inh confirm – confirmation of HSP90 inhibitors | shares compounds with HSP90 refold inh | rabbit reticulocyte lysate, luciferase refolding luminescence, 3 h | inhibition, % at 5.9 µM | 2,300 compounds, 64% hits; in the data active = inhibition above about 18%;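 also: 0% = vehicle wells and 100% = reference inhibitor wells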
FLuc counter – firefly luciferase inhibition, HSP90 counter-screen; shares compounds with HSP90 refold inh; purified native firefly luciferase, luminescence; inhibition, % at 5.9 µM; 2,300 compounds, 48% hits; AID 1847;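 active = inhibition above the mean inhibition of all tested sample wells plus 3 SD, cut at about 10% in these data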;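 also: 0% = DMSO with luciferase and 100% = wells lacking luciferase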
Target sequence (P08659 whole entry, looked up): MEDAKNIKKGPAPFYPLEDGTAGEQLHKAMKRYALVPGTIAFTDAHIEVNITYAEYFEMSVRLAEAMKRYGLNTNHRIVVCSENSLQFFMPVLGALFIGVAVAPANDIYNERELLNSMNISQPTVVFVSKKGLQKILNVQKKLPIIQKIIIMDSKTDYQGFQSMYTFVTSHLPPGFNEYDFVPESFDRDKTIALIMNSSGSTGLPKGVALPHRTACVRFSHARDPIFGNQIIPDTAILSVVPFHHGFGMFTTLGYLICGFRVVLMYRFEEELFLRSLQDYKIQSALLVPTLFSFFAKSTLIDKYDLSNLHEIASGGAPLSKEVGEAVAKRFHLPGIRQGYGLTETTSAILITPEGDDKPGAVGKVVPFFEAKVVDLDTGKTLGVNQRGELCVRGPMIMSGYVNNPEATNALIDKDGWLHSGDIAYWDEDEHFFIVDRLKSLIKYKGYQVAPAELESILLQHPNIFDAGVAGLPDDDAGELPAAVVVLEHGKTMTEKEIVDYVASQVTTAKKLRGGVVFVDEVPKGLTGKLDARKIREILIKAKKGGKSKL
Numbers without * were called inactive; ? = inconclusive; . = no result shown.

SMILES | HSF1 inh | HSP90 refold inh | FID counter | HSF-1 act | core dimer inh | HCV NS3 hel inh | HSP90 inh confirm | FLuc counter
O=S(=O)(c1ccc(Br)cc1)N1CCN=C1SCc1cccnc1 | 4 | 2 | -4 | 3 | 4 | 5 | . | .
COc1ccc(C(=O)Nc2nc3ccccc3[nH]2)cc1 | -7 | 74* | -8 | 21 | -6 | 0 | 86* | 80*
CCc1ccc(C2=NN(C(=O)OC)C(O)(C(F)(F)F)C2)cc1 (stereo unspecified) | 4 | 40* | -4 | 24 | -6 | 2 | 64* | 49*
COc1ccc(/C=N/Nc2ncccc2[N+](=O)[O-])c(OC)c1 | -17 | 51* | -3 | -25 | -12 | 6 | 70* | 62*
COCCn1c(C)cc(C(=O)COC(=O)C23CC4CC(CC(O)(C4)C2)C3)c1C | -6 | 35* | -30 | -11 | -1 | 6 | 46* | 33*
Cc1c(C(=O)O)cccc1-c1ccc(/C=C2/NC(=O)N(c3ccccc3)C2=O)o1 | 4 | 33* | -20 | -5 | -5 | 11 | 28* | -20
CC(C)(C)c1cc(NCCCn2ccnc2)n2ncc(-c3ccc(Cl)cc3)c2n1 | 11 | 0 | 8 | 28 | 3 | -77 | . | .
CCCc1[nH]nc2c1C(c1cccc(OC)c1)C(C#N)=C(N)O2 (stereo unspecified) | -7 | -5 | -3 | 7 | 0 | 3 | . | .
OC(CN1CCN(c2ncc(C(F)(F)F)cc2Cl)CC1)c1ccccc1 (stereo unspecified) | 2 | -4 | -9 | 3 | 5 | -25 | . | .
S=C(NCCc1ccccn1)Nc1ccccc1Cl | -6 | 3 | 0 | 14 | -7 | 7 | . | .
COc1ccc(-c2ccc(=O)n(Cc3c(F)cccc3Cl)n2)cc1 | 4 | 1 | -29 | 4 | -5 | 0 | . | .
Fc1ccc(-c2nc3n(n2)Cc2ccccc2-3)cc1 | . | 8 | 2 | . | -6 | -8 | . | .
Cc1cc(-c2ccc(S(=O)(=O)N3CCN(c4ccccc4F)CC3)s2)on1 | -5 | 7 | -11 | -6 | 6 | -13 | . | .
Cc1ccc(C)c(OC(=O)c2cccnc2Cl)c1C | 6 | 3 | -23 | 4 | 0 | 0 | . | .
Oc1ccc(-c2csc(-c3ccccc3)n2)cc1O | 105 | 0 | -3 | 155* | -7 | 13 | . | .
CSc1ncc(Cl)c(C(=O)Nc2ccccc2[N+](=O)[O-])n1 | -3 | -4 | 3 | 2 | 11 | -9 | . | .
COc1ccc(CN2CCN(S(=O)(=O)c3ccc(NC(C)=O)cc3)CC2)cc1 | 1 | 24* | 4 | 12 | -1 | 8 | -1 | -2
O=C(COC(=O)C1(c2ccccc2F)CCCC1)N1CCOCC1 | 1 | -2 | -6 | -8 | -1 | 0 | . | .
Cn1ccs/c1=N\C(=O)Nc1ccccc1 | 19 | -1 | 2 | 11 | -6 | -11 | . | .
CCCNC1=C(N(C(C)=O)c2cccc(F)c2)C(=O)c2ccccc2C1=O | 5 | 82* | -2 | 14 | -10 | 2 | -5 | -11
Cc1ccc(OCc2ccc(C(=O)O)o2)cc1C | 10 | 70* | -4 | 45 | . | 0 | 71* | 5
Cc1ccc(CN(Cc2cc3cccc(C)c3[nH]c2=O)C(=S)NCCCN(C)C)cc1 | -11 | 0 | 32 | 10 | -1 | -73 | . | .
COCCCN=Cc1c(C)[nH]n(-c2ccc(Br)c(C)c2)c1=O | -11 | 18* | -15 | -26 | 6 | 1 | 42* | 38*
CCCN(CCC)c1ccc(/C=C/c2ccc3cc(OCC)ccc3n2)cc1 | 1 | 5 | -11 | -12 | 8 | 7 | . | .
COC(=O)c1ccc(-n2ccnc2)cc1 | -7 | -2 | 4 | -10 | -6 | -4 | . | .
SMILES | HSF1 inh | HSP90 refold inh | FID counter | HSF-1 act | core dimer inh | HCV NS3 hel inh | HSP90 inh confirm | FLuc counter
CC(=O)Oc1ccc(/C=C/c2nc3ccccc3c(=O)o2)cc1 | 1 | 28* | -35 | 5 | 3 | -2 | 32* | -13
COc1ccc(-c2nn(-c3ccccc3)cc2/C=N/Nc2ccc(S(N)(=O)=O)cc2[N+](=O)[O-])cc1OC | -2 | 5 | -2 | -1 | 33 | 3 | . | .
CCCCn1c(/C=N/Nc2nc3ccccc3[nH]2)nc2ccccc21 | 1 | -2 | -2 | -4 | 4 | -12 | . | .
Cc1nc2ccc(NC(=O)CCS(=O)(=O)c3ccccc3)cc2s1 | 14 | -1 | -10 | 31 | -4 | 5 | . | .
O=C(CCS(=O)(=O)Cc1ccccc1F)NCCc1ccc(Cl)cc1 | -3 | -1 | -16 | 22 | -2 | -3 | . | .
O=C(CN1C(=O)c2ccccc2S1(=O)=O)c1ccc2c(c1)OCCO2 | -78* | 57* | -2 | -81 | -2 | 14 | 68* | -8
O=C(O)c1cccc(N/N=C/c2cccs2)c1 | -58* | 52* | -12 | -62 | -31 | 12 | . | .
Cc1ccc(CC(=O)N/N=C/c2ccc3c(c2)OCO3)cc1 | 3 | 20* | -1 | -11 | 0 | 2 | -5 | -14
Cc1nc(Cl)sc1C(=O)Nc1cccc(Cl)c1 | 9 | -3 | 1 | ? | -4 | 1 | . | .
O=C(CN1C(=O)c2ccccc2S1(=O)=O)c1ccc(Cl)cc1Cl | -68* | 89* | -14 | -74 | 1 | 7 | 91* | 29*
O=[N+]([O-])c1ccc(N2CCN(c3ccc([N+](=O)[O-])cc3CO)CC2)c(CO)c1 | -3 | 19* | -3 | -4 | 11 | -6 | 5 | -4
CCOc1ccc(NC(=O)c2cc(F)c(F)cc2Cl)cc1OCC | -1 | 24* | -12 | -4 | -3 | -4 | 4 | -2
O=C(CC(Nc1ccccc1Cl)C(=O)OCC(=O)c1cccs1)c1ccccc1 (stereo unspecified) | -58* | 32* | -4 | -61 | 3 | 2 | 43* | 38*
O=C(O)c1ccc(N/N=C/c2ccc(OC(=O)c3cccc(Cl)c3)cc2)cc1 | ? | 43* | -12 | -59 | -101 | 23 | 85* | 6
Cc1ccccc1NC(=O)CSc1cn[nH]n1 | 1 | 0 | -3 | -11 | 6 | 5 | . | .
COc1ccc(-c2cc(C(=O)N3CCOCC3)no2)cc1 | -4 | 37* | -12 | 10 | -17 | 14 | 50* | 32*
O=C(Cn1c(=O)sc2ccccc21)Nc1ccccc1C(=O)O | 0 | -3 | -7 | 1 | -5 | 4 | . | .
O=C(O)COc1ccccc1/C=C1\SC(=S)N(c2cccnc2)C1=O | 1 | 3 | -24 | -7 | 6 | 7 | . | .
COc1cccc(C(=O)Nc2ccccc2)c1 | 3 | 0 | -2 | 30 | -5 | 4 | . | .
CC(=O)NCCn1c(C)cc2ccccc21 | -2 | . | . | 4 | -4 | . | . | .
c1ccc(-c2csc(-c3ccncc3)n2)cc1 | 14 | 2 | -3 | 40 | 1 | 2 | . | .
Fc1ccccc1Nc1nc2ccccc2o1 | 19 | 24* | -11 | 39 | -4 | 8 | 41* | 28*
